In ChEMBL document CHEMBL3272249, “Esters of N-tert-butylarterenol. Long-acting new bronchodilators with reduced cardiac effects” (J Med Chem, 1976):

Columns and labels:
Canis familiaris [1] = experiment: Cardiotoxicity in spontaneously respiring dog assessed as degree of increase in heart rate at 20 to 40 mg/kg, iv relative to control; format: toxicity, organism-based, Canis lupus familiaris; set-up: dose 20-40 mg/kg, route intravenous; conditions: in vivo
In short: (§1)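 Anesthetized, spontaneously respiring dogs. Heart rate was taken from a lead II EKG, and blood pressure from the right femoral artery by transducer. The increase in heart rate (beats/min) was scored on a graded scale with more than 4 dogs per dose, and its duration was recorded. Drugs were dissolved fresh in distilled water, diluted in physiological saline and kept on ice.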

Canis familiaris [2] = experiment: Cardiotoxicity in spontaneously respiring dog assessed as degree of increase in heart rate at 160 mg/kg, id relative to control; format: toxicity, organism-based, Canis lupus familiaris; set-up: dose 160 mg/kg, route intraduodenal; conditions: in vivo, other; in short: as §1
Canis familiaris [3] = experiment: Cardiotoxicity in spontaneously respiring dog assessed as degree of increase in heart rate at 250 to 1000 mg/kg, it relative to control; format: toxicity, organism-based, Canis lupus familiaris; set-up: dose 250-1000 mg/kg, route endotracheal; conditions: in vivo, inhaled_or_intranasal; in short: as §1
Canis familiaris [4] = experiment: Cardiotoxicity in spontaneously respiring dog assessed as time of increase in heart rate at 20 to 40 mg/kg, iv relative to control; format: toxicity, organism-based, Canis lupus familiaris; set-up: dose 20-40 mg/kg, route intravenous; conditions: in vivo; in short: as §1
Canis familiaris [5] = experiment: Cardiotoxicity in spontaneously respiring dog assessed as time of increase in heart rate at 160 mg/kg, id relative to control; format: toxicity, organism-based, Canis lupus familiaris; set-up: dose 160 mg/kg, route intraduodenal; conditions: in vivo, other; in short: as §1
Canis familiaris [6] = experiment: Cardiotoxicity in spontaneously respiring dog assessed as time of increase in heart rate at 250 to 1000 mg/kg, it relative to control; format: toxicity, organism-based, Canis lupus familiaris; set-up: dose 250-1000 mg/kg, route endotracheal; conditions: in vivo, inhaled_or_intranasal; in short: as §1
Canis familiaris [7] = experiment: Bronchodilator activity in dog assessed as time of inhibition of carbachol or histamine-induced bronchoconstriction at 20 to 40 mg/kg, iv relative to control; format: functional, Canis lupus familiaris; conditions: dose mg/kg 20-40
In short: (§2)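 Dog airway model: anesthetized, cannulated via a nonbreathing valve, with airway pressure changes recorded after iv carbachol (2–4 μg/kg) or histamine diphosphate (20–50 μg/kg) challenge, each agonist in different animals. Compounds were given iv, intraduodenally or intratracheally from fresh aqueous stocks diluted in saline. Duration (h) of inhibition of induced bronchoconstriction was followed, and the two agonist datasets were pooled.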

Canis familiaris [8] = experiment: Bronchodilator activity in dog assessed as time of inhibition of carbachol or histamine-induced bronchoconstriction at 160 mg/kg, id relative to control; format: functional, Canis lupus familiaris; conditions: route intraduodenal; in short: as §2
Canis familiaris [9] = experiment: Bronchodilator activity in dog assessed as time of inhibition of carbachol or histamine-induced bronchoconstriction at 250 to 1000 mg/kg, it relative to control; format: functional, Canis lupus familiaris; conditions: dose mg/kg 250-1000; route endotracheal; in short: as §2
Canis familiaris [10] = experiment: Bronchodilator activity in dog assessed as degree of inhibition of carbachol or histamine-induced bronchoconstriction at 20 to 40 mg/kg, iv relative to control; format: functional, Canis lupus familiaris; conditions: dose mg/kg 20-40
In short: (§3)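 Anesthetized dogs, trachea cannulated with a nonbreathing valve. Bronchoconstriction induced by iv carbachol (2–4 μg/kg) or histamine diphosphate (20–50 μg/kg) in separate animals, and airway pressure recorded by transducer. Drug stocks were made fresh in distilled water, diluted in saline and kept on ice. Read-out was percent inhibition of control constriction, averaged over at least three dogs per dose at the higher dose. Carbachol and histamine data were combined.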

Canis familiaris [11] = experiment: Bronchodilator activity in dog assessed as degree of inhibition of carbachol or histamine-induced bronchoconstriction at 160 mg/kg, id relative to control; format: functional; conditions: Canis lupus familiaris, route intraduodenal; in short: as §3
Canis familiaris [12] = experiment: Bronchodilator activity in dog assessed as degree of inhibition of carbachol or histamine-induced bronchoconstriction at 250 to 1000 mg/kg, it relative to control; format: functional, Canis lupus familiaris; conditions: dose mg/kg 250-1000; route endotracheal; in short: as §3
Canis familiaris [13] = experiment: Cardiotoxicity in spontaneously respiring dog assessed as degree of increase in heart rate at 0.35 to 2 mg/kg, iv relative to control; format: toxicity, organism-based, Canis lupus familiaris; set-up: dose 0.35-2 mg/kg, route intravenous; conditions: in vivo
In short: (§4)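 Anesthetized, spontaneously respiring dogs. Heart rate monitored by lead II EKG; blood pressure from right femoral artery by pressure transducer. Rise in heart rate (beats/min) scored ±=5-15, +=20-40, ++=40-60, +++=>60, n>4/dose; duration of the rise in h. Drug stocks freshly made in distilled water, diluted in physiological saline, kept on ice.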

Canis familiaris [14] = experiment: Cardiotoxicity in spontaneously respiring dog assessed as degree of increase in heart rate at 50 to 300 mg/kg, id relative to control; format: toxicity, organism-based, Canis lupus familiaris; set-up: dose 50-300 mg/kg, route intraduodenal; conditions: in vivo, other; in short: as §4
Canis familiaris [15] = experiment: Cardiotoxicity in spontaneously respiring dog assessed as degree of increase in heart rate at 150 to 300 mg/kg, it relative to control; format: toxicity, organism-based, Canis lupus familiaris; set-up: dose 150-300 mg/kg, route endotracheal; conditions: in vivo, inhaled_or_intranasal; in short: as §4
Canis familiaris [16] = experiment: Cardiotoxicity in spontaneously respiring dog assessed as time of increase in heart rate at 0.35 to 2 mg/kg, iv relative to control; format: toxicity, organism-based, Canis lupus familiaris; set-up: dose 0.35-2 mg/kg, route intravenous; conditions: in vivo; in short: as §4
Canis familiaris [17] = experiment: Cardiotoxicity in spontaneously respiring dog assessed as time of increase in heart rate at 50 to 300 mg/kg, id relative to control; format: toxicity, organism-based, Canis lupus familiaris; set-up: dose 50-300 mg/kg, route intraduodenal; conditions: in vivo, other; in short: as §4
Canis familiaris [18] = experiment: Cardiotoxicity in spontaneously respiring dog assessed as time of increase in heart rate at 150 to 300 mg/kg, it relative to control; format: toxicity, organism-based, Canis lupus familiaris; set-up: dose 150-300 mg/kg, route endotracheal; conditions: in vivo, inhaled_or_intranasal; in short: as §4
Canis familiaris [19] = experiment: Bronchodilator activity in dog assessed as time of inhibition of carbachol or histamine-induced bronchoconstriction at 0.35 to 2 mg/kg, iv relative to control; format: functional, Canis lupus familiaris; conditions: dose mg/kg 0.35-2
In short: (§5)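 Dog with airway cannulated through a nonbreathing valve. Bronchoconstriction induced by iv carbachol (2–4 µg/kg) or histamine diphosphate (20–50 µg/kg); airway pressure recorded by pressure transducer. Each compound tested against both agonists in different animals, and results were combined and averaged. Bronchodilation = % inhibition of control constriction; degree scored as +, ++, +++ (20-45, 45-70, >70%) from higher dose, ≥3 dogs/dose; duration in h.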

Canis familiaris [20] = experiment: Bronchodilator activity in dog assessed as time of inhibition of carbachol or histamine-induced bronchoconstriction at 50 to 300 mg/kg, id relative to control; format: functional, Canis lupus familiaris; conditions: dose mg/kg 50-300; route intraduodenal; in short: as §5
Canis familiaris [21] = experiment: Bronchodilator activity in dog assessed as time of inhibition of carbachol or histamine-induced bronchoconstriction at 150 to 300 mg/kg, it relative to control; format: functional, Canis lupus familiaris; conditions: dose mg/kg 150-300; route endotracheal; in short: as §5
Canis familiaris [22] = experiment: Bronchodilator activity in dog assessed as degree of inhibition of carbachol or histamine-induced bronchoconstriction at 0.35 to 2 mg/kg, iv relative to control; format: functional, Canis lupus familiaris; conditions: dose mg/kg 0.35-2; in short: as §5
Canis familiaris [23] = experiment: Bronchodilator activity in dog assessed as degree of inhibition of carbachol or histamine-induced bronchoconstriction at 50 to 300 mg/kg, id relative to control; format: functional, Canis lupus familiaris; conditions: dose mg/kg 50-300; route intraduodenal; in short: as §5
Canis familiaris [24] = experiment: Bronchodilator activity in dog assessed as degree of inhibition of carbachol or histamine-induced bronchoconstriction at 150 to 300 mg/kg, it relative to control; format: functional, Canis lupus familiaris; conditions: dose mg/kg 150-300; route endotracheal; in short: as §5
Canis familiaris [25] = experiment: Cardiotoxicity in spontaneously respiring dog assessed as degree of increase in heart rate at 0.3 to 2 mg/kg, iv relative to control; format: toxicity, organism-based, Canis lupus familiaris; set-up: dose 0.3-2 mg/kg, route intravenous; conditions: in vivo; in short: as §1
Canis familiaris [26] = experiment: Cardiotoxicity in spontaneously respiring dog assessed as degree of increase in heart rate at 50 to 240 mg/kg, id relative to control; format: toxicity, organism-based, Canis lupus familiaris; set-up: dose 50-240 mg/kg, route intraduodenal; conditions: in vivo, other; in short: as §1
Canis familiaris [27] = experiment: Cardiotoxicity in spontaneously respiring dog assessed as degree of increase in heart rate at 125 to 150 mg/kg, it relative to control; format: toxicity, organism-based, Canis lupus familiaris; set-up: dose 125-150 mg/kg, route endotracheal; conditions: in vivo, inhaled_or_intranasal; in short: as §1
Canis familiaris [28] = experiment: Cardiotoxicity in spontaneously respiring dog assessed as time of increase in heart rate at 0.3 to 2 mg/kg, iv relative to control; format: toxicity, organism-based, Canis lupus familiaris; set-up: dose 0.3-2 mg/kg, route intravenous; conditions: in vivo; in short: as §1
Canis familiaris [29] = experiment: Cardiotoxicity in spontaneously respiring dog assessed as time of increase in heart rate at 50 to 240 mg/kg, id relative to control; format: toxicity, organism-based, Canis lupus familiaris; set-up: dose 50-240 mg/kg, route intraduodenal; conditions: in vivo, other
In short: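 Anesthetized, spontaneously respiring dogs. Heart rate monitored by lead II EKG, with blood pressure taken from the right femoral artery by pressure transducer and recorded on a polygraph. Drug stocks made fresh in distilled water, diluted in physiological saline and kept on ice. Dosing was iv, id or it as listed. The duration of the heart-rate increase was recorded in h, with more than 4 dogs per dose.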

Canis familiaris [30] = experiment: Cardiotoxicity in spontaneously respiring dog assessed as time of increase in heart rate at 125 to 250 mg/kg, it relative to control; format: toxicity, organism-based, Canis lupus familiaris; set-up: dose 125-250 mg/kg, route endotracheal; conditions: in vivo, inhaled_or_intranasal; in short: as §1
Canis familiaris [31] = experiment: Bronchodilator activity in dog assessed as degree of inhibition of carbachol or histamine-induced bronchoconstriction at 125 to 250 mg/kg, it relative to control; format: functional, Canis lupus familiaris; conditions: dose mg/kg 125-250; route endotracheal; in short: as §5
Canis familiaris [32] = experiment: Bronchodilator activity in dog assessed as time of inhibition of carbachol or histamine-induced bronchoconstriction at 0.3 to 2 mg/kg, iv relative to control; format: functional, Canis lupus familiaris; conditions: dose mg/kg 0.3-2; in short: as §5
Canis familiaris [33] = experiment: Bronchodilator activity in dog assessed as time of inhibition of carbachol or histamine-induced bronchoconstriction at 50 to 240 mg/kg, id relative to control; format: functional, Canis lupus familiaris; conditions: dose mg/kg 50-240; route intraduodenal; in short: as §5
Canis familiaris [34] = experiment: Bronchodilator activity in dog assessed as time of inhibition of carbachol or histamine-induced bronchoconstriction at 125 to 250 mg/kg, it relative to control; format: functional, Canis lupus familiaris; conditions: dose mg/kg 125-250; route endotracheal; in short: as §5
Canis familiaris [35] = experiment: Bronchodilator activity in dog assessed as degree of inhibition of carbachol or histamine-induced bronchoconstriction at 0.3 to 2 mg/kg, iv relative to control; format: functional, Canis lupus familiaris; conditions: dose mg/kg 0.3-2; in short: as §5
Canis familiaris [36] = experiment: Bronchodilator activity in dog assessed as degree of inhibition of carbachol or histamine-induced bronchoconstriction at 50 to 240 mg/kg, id relative to control; format: functional, Canis lupus familiaris; conditions: dose mg/kg 50-240; route intraduodenal; in short: as §5

## COc1ccc(C(=O)Oc2ccc([C@@H](O)CNC(C)(C)C)cc2OC(C)=O)cc1.CS(=O)(=O)O
Canis familiaris [1]
  Activity: 20%
Canis familiaris [2]
  Activity: 20%
Canis familiaris [3]
  Activity: 5%
Canis familiaris [4]
  Time: 2 h
Canis familiaris [5]
  Time: < 3 h
Canis familiaris [6]
  Time: < 1 h
Canis familiaris [7]
  Time: >4 h
Canis familiaris [8]
  Time: >5 h
Canis familiaris [9]
  Time: >6 h
Canis familiaris [10]
  inhibition (INH): >70%
Canis familiaris [11]
  inhibition in vivo at 160 mg/kg: > 70%
Canis familiaris [12]
  inhibition (INH): >70%

## CC(C)(C)NC[C@H](O)c1ccc(O)c(O)c1
Canis familiaris [13]
  Activity: 40%
Canis familiaris [14]
  Activity: 40%
Canis familiaris [15]
  Activity: 20%
Canis familiaris [16]
  Time: < 0.25 h
Canis familiaris [17]
  Time: 3 h
Canis familiaris [18]
  Time: 1 h
Canis familiaris [19]
  Time: >1 h
Canis familiaris [20]
  Time: 3 h
Canis familiaris [21]
  Time: <2 h
Canis familiaris [22]
  inhibition (INH): >70%
Canis familiaris [23]
  inhibition (INH): 45%
Canis familiaris [24]
  inhibition (INH): >70%

## CC(C)NCC(O)c1ccc(O)c(O)c1 (stereo unspecified) [ISOPROTERENOL]
Canis familiaris [25]
  Activity: > 60%
Canis familiaris [26]
  Activity: 40%
Canis familiaris [27]
  Activity: 20%
Canis familiaris [28]
  Time: < 0.25 h
Canis familiaris [29]
  Time: 2 h
Canis familiaris [30]
  Time: 1 h
Canis familiaris [31]
  inhibition (INH): >70%
Canis familiaris [32]
  Time: <1 h
Canis familiaris [33]
  Time: <2 h
Canis familiaris [34]
  Time: <1 h
Canis familiaris [35]
  inhibition (INH): >70%
Canis familiaris [36]
  inhibition (INH): 20%
